{"source": "PubChem BioAssay AID602407", "about": "(Southern Research Specialized Biocontainment Screening …, 2012)", "biological_target": "Cytosol aminopeptidase (Homo sapiens) (UniProt P28838)", "sequence (P28838 whole entry, looked up)": "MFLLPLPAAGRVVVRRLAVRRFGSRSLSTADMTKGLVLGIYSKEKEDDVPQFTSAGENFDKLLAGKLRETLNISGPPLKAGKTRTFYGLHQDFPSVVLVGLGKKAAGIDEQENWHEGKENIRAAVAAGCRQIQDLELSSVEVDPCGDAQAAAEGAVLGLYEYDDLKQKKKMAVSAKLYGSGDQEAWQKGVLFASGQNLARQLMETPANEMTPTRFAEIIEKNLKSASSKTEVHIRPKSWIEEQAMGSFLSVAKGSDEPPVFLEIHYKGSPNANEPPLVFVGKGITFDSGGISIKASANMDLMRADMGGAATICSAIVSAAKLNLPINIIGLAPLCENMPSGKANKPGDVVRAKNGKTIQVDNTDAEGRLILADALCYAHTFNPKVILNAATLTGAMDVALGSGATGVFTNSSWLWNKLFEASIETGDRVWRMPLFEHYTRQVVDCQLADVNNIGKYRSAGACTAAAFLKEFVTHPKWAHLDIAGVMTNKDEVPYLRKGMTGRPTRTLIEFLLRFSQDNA", "test": "human M17 leucine aminopeptidase inhibitors, dose response, counter-screen for PfM17LAP inhibitor project, biochemical, QFRET fluorogenic substrate (AID 602407)", "conditions": "recombinant human M17LAP, H-Leu-NHMec fluorogenic cleavage; for inhibition: at 100 µM (top of the series)", "in_short": "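system = recombinant human M17LAP enzyme | dosing = ten twofold steps from 100 µM, 2% DMSO | times = 90 min reaction, room temperature | technique = fluorescence of released NHMec, excitation 370 nm, emission 460 nm | read-out basis = % inhibition and IC50 from constrained four-parameter fit | controls = full reaction and enzyme-free controls | replicates = triplicates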", "note": "Calls of active or inactive are those of the source.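 Rule for the calls: active = inhibition of 30% or more at any tested concentration; inactive = the rest.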"}
{"compound": "CCC(C)Oc1ccc(CC(=O)NO)cc1", "note": "(stereo not drawn)", "values": [{"measurement": "IC50", "result": 380, "unit": "nM"}]}
{"compound": "CCCCOc1cccc(CC(=O)OC)c1", "values": [{"measurement": "inhibition", "result": "inactive"}]}
{"compound": "O=C(NO)c1ccc2ccccc2c1", "values": [{"measurement": "IC50", "result": 8380, "unit": "nM"}]}
{"compound": "CCCCOc1cccc(CC(=O)NO)c1", "values": [{"measurement": "IC50", "result": 2770, "unit": "nM"}]}
{"compound": "CCCCOc1ccc(C(C)(C)C(=O)O)cc1", "values": [{"measurement": "inhibition", "result": "inactive"}]}
{"compound": "CCCOc1ccc(CC(=O)NO)cc1", "values": [{"measurement": "IC50", "result": 490, "unit": "nM"}]}
{"compound": "CCCOc1ccc(CC(=O)O)cc1", "values": [{"measurement": "inhibition", "result": "inactive"}]}
{"compound": "CCCCOc1ccc(C(C)C(=O)NO)cc1", "note": "(stereo not drawn)", "values": [{"measurement": "IC50", "result": 530, "unit": "nM"}]}
{"compound": "CCCCOc1ccc(CN(O)C(=O)c2ccccc2)cc1", "values": [{"measurement": "inhibition", "result": "inactive"}]}
{"compound": "CCCCOc1ccc(C(C)C(=O)OC)cc1", "note": "(stereo not drawn)", "values": [{"measurement": "inhibition", "result": "inactive"}]}
{"compound": "CCCCOc1ccc(C(C)(C)C(=O)NO)cc1", "values": [{"measurement": "inhibition", "result": "inactive"}]}
{"compound": "CCCCOc1ccc(CN(O)C(C)=O)cc1", "values": [{"measurement": "inhibition", "result": "inactive"}]}
{"compound": "CN(C)CCOc1ccc(CC(=O)O)cc1", "values": [{"measurement": "inhibition", "result": "inactive"}]}
